In ChEMBL document CHEMBL1151448, “Comparative antianaerobic activities of doripenem determined by MIC and time-kill analysis” (2008):
The source made the active and inactive calls.

Assays:
Prevotella nigrescens = test: Antimicrobial activity against beta lactamase-positive Prevotella nigrescens isolated from intra-abdominal infection and pelvic inflammatory disease patients after 48 hrs by agar dilution method; format: functional
How it was run: (§1)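 CLSI agar dilution on brucella blood agar supplemented with laked sheep blood, hemin and vitamin K. Inocula of about 1 × 10^5 CFU/spot were applied by Steers replicator, and plates were incubated 48 h at 35°C in an anaerobic glove box. MIC was the concentration giving marked growth reduction versus the anaerobic control plate. QC strains were included each run, and β-lactamase was detected by Cefinase disk.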

Prevotella intermedia [1] = test: Bactericidal activity against beta lactamase-positive Prevotella intermedia isolated from intra-abdominal infection and pelvic inflammatory disease patients assessed as bacterial killing at 2 times MIC after 48 hrs by time kill analysis; format: functional
How it was run: (§2)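 Anaerobic macrodilution time-kill. Inoculum from brucella blood plates, prepared and diluted in prereduced brucella broth inside the anaerobe chamber. Final 10^6 to 10^7 CFU/ml in prereduced brucella broth with 5% laked horse blood cells, 5 μg/ml hemin and 1 μg/ml vitamin K1. […] Shaken at 35°C for 48 h. Viable counts taken at 6, 12, 24 and 48 h. 99.9% kill taken as bactericidal.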

[2] = tested on: Bacteroides thetaiotaomicron; test: Antimicrobial activity against beta lactamase-positive Bacteroides thetaiotaomicron isolated from intra-abdominal infection and pelvic inflammatory disease patients after 48 hrs by time kill analysis; format: functional
How it was run: (§3)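 The MIC was read by inspecting macrodilution time-kill tubes. Vials held prereduced brucella broth with 5% laked horse blood cells, hemin 5 μg/ml and vitamin K1 1 μg/ml. Final inoculum was 10^6–10^7 CFU/ml, prepared inside the anaerobe chamber. Vials were incubated 48 h at 35°C in a shaking water bath.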

[3] = tested on: Clostridium paraputrificum; test: Antimicrobial activity against Clostridium paraputrificum isolated from intra-abdominal infection and pelvic inflammatory disease patients after 48 hrs by agar dilution method; format: functional; how it was run: as §1
Bacteroides fragilis [4] = test: Antimicrobial activity against beta lactamase-positive Bacteroides fragilis isolated from intra-abdominal infection and pelvic inflammatory disease patients after 48 hrs by agar dilution method; format: functional; how it was run: as §1
[5] = tested on: Fusobacterium necrophorum; test: Antimicrobial activity against Fusobacterium necrophorum isolated from intra-abdominal infection and pelvic inflammatory disease patients after 48 hrs by agar dilution method; format: functional; how it was run: as §1
Clostridioides difficile [6] = test: Antimicrobial activity against Clostridium difficile isolated from intra-abdominal infection and pelvic inflammatory disease patients after 48 hrs by time kill analysis; format: functional
How it was run: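 Macrodilution in prereduced brucella broth with 5% laked horse blood cells, 5 μg/ml hemin and 1 μg/ml vitamin K1. Final inoculum 10^6 to 10^7 CFU/ml, prepared inside the anaerobe chamber. Vials incubated 48 h at 35°C in a shaking water bath. MIC read by inspecting the time-kill tubes, alongside an antibiotic-free growth control.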

Prevotella intermedia [7] = test: Bactericidal activity against beta lactamase-positive Prevotella intermedia isolated from intra-abdominal infection and pelvic inflammatory disease patients assessed as bacterial killing at MIC after 24 hrs by time kill analysis; format: functional; how it was run: as §2
[8] = tested on: Parabacteroides distasonis; test: Antimicrobial activity against beta lactamase-positive Bacteroides distasonis isolated from intra-abdominal infection and pelvic inflammatory disease patients after 48 hrs by agar dilution method; format: functional; how it was run: as §1
Prevotella intermedia [9] = test: Antimicrobial activity against beta lactamase-positive Prevotella intermedia isolated from intra-abdominal infection and pelvic inflammatory disease patients after 48 hrs by agar dilution method; format: functional; how it was run: as §1
Clostridium cadaveris = test: Antimicrobial activity against Clostridium cadaveris isolated from intra-abdominal infection and pelvic inflammatory disease patients after 48 hrs by agar dilution method; format: functional; how it was run: as §1
[10] = tested on: Paeniclostridium sordellii; test: Antimicrobial activity against Clostridium sordellii isolated from intra-abdominal infection and pelvic inflammatory disease patients after 48 hrs by agar dilution method; format: functional; details: Paraclostridium sordellii; how it was run: as §1
Finegoldia magna [11] = test: Bactericidal activity against beta lactamase-positive Finegoldia magna isolated from intra-abdominal infection and pelvic inflammatory disease patients assessed as 99.9% bacterial killing at 2 times MIC after 48 hrs by time kill analysis; format: functional, organism-based
How it was run: (§4)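 Macrodilution time-kill in prereduced brucella broth with 5% laked horse blood, hemin 5 μg/ml and vitamin K1 1 μg/ml, at final inoculum 10^6–10^7 CFU/ml. […] Viable counts were taken at 6, 12, 24 and 48 h on plates incubated 48 h anaerobically. 99.9% kill was taken as bactericidal.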

Fusobacterium mortiferum = test: Antimicrobial activity against beta lactamase-positive Fusobacterium mortiferum isolated from intra-abdominal infection and pelvic inflammatory disease patients after 48 hrs by agar dilution method; format: functional; how it was run: as §1
Fusobacterium nucleatum [12] = test: Antimicrobial activity against beta lactamase-positive Fusobacterium nucleatum isolated from intra-abdominal infection and pelvic inflammatory disease patients after 48 hrs by agar dilution method; format: functional; how it was run: as §1
Porphyromonas gingivalis = test: Antimicrobial activity against Porphyromonas gingivalis isolated from intra-abdominal infection and pelvic inflammatory disease patients after 48 hrs by agar dilution method; format: functional; how it was run: as §1
Finegoldia magna [13] = test: Bactericidal activity against beta lactamase-positive Finegoldia magna isolated from intra-abdominal infection and pelvic inflammatory disease patients assessed as bacterial killing at 2 times MIC after 48 hrs by time kill analysis; format: functional; how it was run: as §2
[14] = tested on: Porphyromonas asaccharolytica; test: Antimicrobial activity against Porphyromonas asaccharolyticus isolated from intra-abdominal infection and pelvic inflammatory disease patients after 48 hrs by agar dilution method; format: functional; how it was run: as §1
Fusobacterium nucleatum [15] = test: Bactericidal activity against beta lactamase-positive Fusobacterium nucleatum isolated from intra-abdominal infection and pelvic inflammatory disease patients assessed as bacterial killing at 2 times MIC after 48 hrs by time kill analysis; format: functional; how it was run: as §2
Thomasclavelia ramosa = test: Antimicrobial activity against Clostridium ramosum isolated from intra-abdominal infection and pelvic inflammatory disease patients after 48 hrs by agar dilution method; format: functional; how it was run: as §1
Clostridioides difficile [16] = test: Bactericidal activity against Clostridium difficile isolated from intra-abdominal infection and pelvic inflammatory disease patients assessed as bacterial killing at 2 times MIC after 48 hrs by time kill analysis; format: functional; how it was run: as §4
Finegoldia magna [17] = test: Antimicrobial activity against Finegoldia magna isolated from intra-abdominal infection and pelvic inflammatory disease patients after 48 hrs by agar dilution method; format: functional; how it was run: as §1
Bacteroides ovatus = test: Antimicrobial activity against beta lactamase-positive Bacteroides ovatus isolated from intra-abdominal infection and pelvic inflammatory disease patients after 48 hrs by agar dilution method; format: functional; how it was run: as §1
Prevotella bivia = test: Antimicrobial activity against beta lactamase-positive Prevotella bivia isolated from intra-abdominal infection and pelvic inflammatory disease patients after 48 hrs by agar dilution method; format: functional; how it was run: as §1
[Clostridium] innocuum = Antimicrobial activity against Clostridium innocuum isolated from intra-abdominal infection and pelvic inflammatory disease patients after 48 hrs by agar dilution method; format: functional; how it was run: as §1
[18] = tested on: Prevotella melaninogenica; test: Antimicrobial activity against beta lactamase-positive Prevotella melaninogenica isolated from intra-abdominal infection and pelvic inflammatory disease patients after 48 hrs by agar dilution method; format: functional; how it was run: as §1
Bacteroides fragilis [19] = test: Antimicrobial activity against beta lactamase-positive Bacteroides fragilis isolated from intra-abdominal infection and pelvic inflammatory disease patients after 48 hrs by time kill analysis; format: functional; how it was run: as §3
Phocaeicola vulgatus = test: Antimicrobial activity against beta lactamase-positive Bacteroides vulgatus isolated from intra-abdominal infection and pelvic inflammatory disease patients after 48 hrs by agar dilution method; format: functional; how it was run: as §1
Finegoldia magna [20] = test: Bactericidal activity against beta lactamase-positive Finegoldia magna isolated from intra-abdominal infection and pelvic inflammatory disease patients assessed as bacterial killing at MIC after 24 hrs by time kill analysis; format: functional; how it was run: as §2

C[C@@H](O)[C@H]1C(=O)N2C(C(=O)O)=C(S[C@@H]3CN[C@H](C(=O)N(C)C)C3)[C@H](C)[C@H]12 [MEROPENEM]
0.5 mg/L: MIC90 [8] | MIC90 (Fusobacterium mortiferum) | MIC90 (Bacteroides ovatus)
2 mg/L: MIC50 ([Clostridium] innocuum)
0.25 mg/L: MIC [2] | MIC [3] | MIC (Bacteroides ovatus) | MIC50 (Bacteroides ovatus) | MIC50 (Phocaeicola vulgatus)
90%: Activity (Prevotella intermedia [7]) | Activity (Finegoldia magna [20])
0.06 mg/L: MIC90 (Prevotella nigrescens) | MIC [10] | MIC (Finegoldia magna [17]) | MIC50 (Finegoldia magna [17]) | MIC50 (Prevotella bivia) | MIC50 [18]
0.125 mg/L: MIC50 (Bacteroides fragilis [4]) | MIC90 [5] | MIC [8] | MIC50 [8] | MIC90 (Prevotella intermedia [9]) | MIC50 (Fusobacterium mortiferum) | MIC90 (Finegoldia magna [17]) | MIC90 (Prevotella bivia) | MIC (Bacteroides fragilis [19])
0.03 mg/L: MIC50 (Prevotella nigrescens) | MIC50 (Prevotella intermedia [9]) | MIC (Clostridium cadaveris) | MIC90 (Fusobacterium nucleatum [12])
≤ 0.016 mg/L: MIC [5] | MIC50 [5] | MIC (Fusobacterium nucleatum [12]) | MIC50 (Fusobacterium nucleatum [12]) | MIC (Porphyromonas gingivalis) | MIC [14]
1 mg/L: MIC90 (Bacteroides fragilis [4]) | MIC (Clostridioides difficile [6]) | MIC50 (Thomasclavelia ramosa) | MIC90 (Phocaeicola vulgatus)
99%: Activity (Prevotella intermedia [1]) | Activity (Finegoldia magna [13]) | Activity (Fusobacterium nucleatum [15]) | Activity (Clostridioides difficile [16])
inactive: Activity (Finegoldia magna [11])
